Data on three compounds can be found in ChEMBL document CHEMBL1136201, “Synthesis and binding selectivity of 7- and 15-decylbenzolactone-V8 for the C1 domains of protein kinase C isozymes” (Bioorg Med Chem Lett, 2003).

Assay [1] addresses T1, Protein kinase C alpha type (Homo sapiens, UniProt P17252). The assay is described as follows: Displacement of [3H]PDBu from protein kinase C Alpha-C1A domain. The essentials: (§1)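 Synthetic C1 peptides of about 50 amino acids, used as surrogates for the PKC C1 domains, were incubated with [3H]phorbol 12,13-dibutyrate (PDBu). Competitor was assessed by inhibition of specific [3H]PDBu binding. […] Values are given with standard deviation from at least two separate experiments.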

Assay [2] has as its target T1, Protein kinase C alpha type. Nature of the assay: Displacement of [3H]PDBu from protein kinase C Alpha-C1B domain. The essentials:
as §1

The target in assay [3] is T2, Protein kinase C beta type (Homo sapiens, UniProt P05771). Nature of the assay: Displacement of [3H]PDBu from protein kinase C Beta-C1A domain. The essentials:
as §1

The target in assay [4] is T2, Protein kinase C beta type. The assay is described as follows: Displacement of [3H]PDBu from protein kinase C Beta-C1B domain. In a few lines: as §1
Assay [5] concerns the target T3, Protein kinase C delta type (Homo sapiens, UniProt Q05655). Nature of the assay: Displacement of [3H]PDBu from protein kinase C Delta-C1B domain. The essentials: as §1
The target of assay [6] is Protein kinase C theta type (Homo sapiens, UniProt Q04759). The assay is described as follows: Displacement of [3H]PDBu from protein kinase C Theta-C1B domain. In a few lines: as §1
Chain of Protein kinase C theta type (Q04759 whole entry, the tested form may be a part): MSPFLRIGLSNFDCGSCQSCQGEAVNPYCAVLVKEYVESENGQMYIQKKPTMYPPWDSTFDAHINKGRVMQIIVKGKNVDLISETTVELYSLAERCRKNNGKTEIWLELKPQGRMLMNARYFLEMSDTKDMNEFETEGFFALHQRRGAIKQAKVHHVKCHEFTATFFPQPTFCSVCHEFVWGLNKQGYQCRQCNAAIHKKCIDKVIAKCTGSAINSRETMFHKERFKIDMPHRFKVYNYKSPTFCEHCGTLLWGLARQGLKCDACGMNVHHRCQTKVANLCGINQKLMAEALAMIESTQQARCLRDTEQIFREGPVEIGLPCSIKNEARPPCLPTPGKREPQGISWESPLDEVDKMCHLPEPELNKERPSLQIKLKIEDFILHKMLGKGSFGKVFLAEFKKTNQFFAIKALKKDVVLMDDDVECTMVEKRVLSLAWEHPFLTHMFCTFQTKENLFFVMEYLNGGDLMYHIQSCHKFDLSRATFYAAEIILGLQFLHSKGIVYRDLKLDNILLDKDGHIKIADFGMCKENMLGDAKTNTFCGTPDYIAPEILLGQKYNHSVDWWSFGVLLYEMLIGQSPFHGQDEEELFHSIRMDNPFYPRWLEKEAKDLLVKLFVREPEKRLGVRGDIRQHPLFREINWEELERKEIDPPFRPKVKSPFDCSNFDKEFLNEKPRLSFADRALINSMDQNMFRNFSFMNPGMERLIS
The target in assay [7] is T4, Protein kinase C gamma type (Homo sapiens, UniProt P05129). The assay is described as follows: Displacement of [3H]PDBu from protein kinase C gamma-C1A domain. The essentials: as §1
The target in assay [8] is T4, Protein kinase C gamma type. Nature of the assay: Displacement of [3H]-PDBu from protein kinase C gamma-C1B domain. The essentials: as §1
The target of assay [9] is T5, Protein kinase C eta type (Homo sapiens, UniProt P24723). Nature of the assay: Displacement of [3H]PDBu from protein kinase C eta-C1A domain. In a few lines:
as §1

The target of assay [10] is T5, Protein kinase C eta type. The assay is described as follows: Displacement of [3H]PDBu from protein kinase C eta-C1B domain. In a few lines: as §1
The target in assay [11] is T6, Protein kinase C epsilon type (Homo sapiens, UniProt Q02156).
T6 sequence (Q02156 whole entry): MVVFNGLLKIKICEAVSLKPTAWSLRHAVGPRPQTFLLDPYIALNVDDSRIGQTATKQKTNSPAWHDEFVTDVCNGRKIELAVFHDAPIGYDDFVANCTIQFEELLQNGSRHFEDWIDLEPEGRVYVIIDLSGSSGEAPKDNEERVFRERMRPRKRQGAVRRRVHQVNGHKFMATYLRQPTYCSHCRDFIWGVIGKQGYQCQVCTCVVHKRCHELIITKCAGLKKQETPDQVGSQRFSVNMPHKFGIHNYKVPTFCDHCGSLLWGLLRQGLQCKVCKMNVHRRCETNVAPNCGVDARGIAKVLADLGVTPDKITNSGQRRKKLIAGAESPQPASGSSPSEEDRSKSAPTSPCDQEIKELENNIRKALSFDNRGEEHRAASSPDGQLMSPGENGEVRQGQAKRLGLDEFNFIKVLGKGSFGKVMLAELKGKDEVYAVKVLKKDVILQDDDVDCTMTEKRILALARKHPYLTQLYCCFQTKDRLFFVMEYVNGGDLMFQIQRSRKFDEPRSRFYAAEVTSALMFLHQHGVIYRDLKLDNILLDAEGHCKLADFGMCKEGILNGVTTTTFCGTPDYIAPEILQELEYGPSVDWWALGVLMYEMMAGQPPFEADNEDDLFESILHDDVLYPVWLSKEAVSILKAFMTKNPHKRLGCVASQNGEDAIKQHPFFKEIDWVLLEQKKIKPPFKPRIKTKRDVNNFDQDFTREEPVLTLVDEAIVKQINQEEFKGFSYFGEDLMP
The assay is described as follows: Displacement of [3H]-PDBu from protein kinase C epsilon-C1A domain. In a few lines: as §1

For assay [12], the target named is T6, Protein kinase C epsilon type. Nature of the assay: Displacement of [3H]-PDBu from protein kinase C epsilon-C1B domain. In a few lines:
as §1

Assay [13] concerns the target T3, Protein kinase C delta type. Nature of the assay: Displacement of [3H]PDBu from protein kinase C Delta-C1A domain. The essentials:
as §1

T3 sequence (Q05655 whole entry, the tested form may be a part): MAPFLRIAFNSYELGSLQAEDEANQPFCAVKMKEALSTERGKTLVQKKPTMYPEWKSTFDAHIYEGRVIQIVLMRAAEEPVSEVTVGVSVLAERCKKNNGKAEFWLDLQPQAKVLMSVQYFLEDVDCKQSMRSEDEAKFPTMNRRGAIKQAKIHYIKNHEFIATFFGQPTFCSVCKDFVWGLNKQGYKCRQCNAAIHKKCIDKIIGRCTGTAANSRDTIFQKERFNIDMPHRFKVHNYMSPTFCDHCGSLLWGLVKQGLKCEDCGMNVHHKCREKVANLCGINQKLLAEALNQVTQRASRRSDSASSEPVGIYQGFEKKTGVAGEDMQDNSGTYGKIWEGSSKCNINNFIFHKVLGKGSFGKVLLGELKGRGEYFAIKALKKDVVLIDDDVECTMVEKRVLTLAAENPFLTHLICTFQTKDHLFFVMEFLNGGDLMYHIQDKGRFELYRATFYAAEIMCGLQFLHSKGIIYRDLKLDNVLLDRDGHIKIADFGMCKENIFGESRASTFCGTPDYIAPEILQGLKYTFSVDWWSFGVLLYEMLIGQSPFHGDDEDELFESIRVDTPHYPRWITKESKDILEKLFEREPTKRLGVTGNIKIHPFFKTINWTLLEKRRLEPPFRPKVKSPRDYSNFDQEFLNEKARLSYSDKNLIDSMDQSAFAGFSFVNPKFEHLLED
T5 sequence (P24723 whole entry, the tested form may be a part): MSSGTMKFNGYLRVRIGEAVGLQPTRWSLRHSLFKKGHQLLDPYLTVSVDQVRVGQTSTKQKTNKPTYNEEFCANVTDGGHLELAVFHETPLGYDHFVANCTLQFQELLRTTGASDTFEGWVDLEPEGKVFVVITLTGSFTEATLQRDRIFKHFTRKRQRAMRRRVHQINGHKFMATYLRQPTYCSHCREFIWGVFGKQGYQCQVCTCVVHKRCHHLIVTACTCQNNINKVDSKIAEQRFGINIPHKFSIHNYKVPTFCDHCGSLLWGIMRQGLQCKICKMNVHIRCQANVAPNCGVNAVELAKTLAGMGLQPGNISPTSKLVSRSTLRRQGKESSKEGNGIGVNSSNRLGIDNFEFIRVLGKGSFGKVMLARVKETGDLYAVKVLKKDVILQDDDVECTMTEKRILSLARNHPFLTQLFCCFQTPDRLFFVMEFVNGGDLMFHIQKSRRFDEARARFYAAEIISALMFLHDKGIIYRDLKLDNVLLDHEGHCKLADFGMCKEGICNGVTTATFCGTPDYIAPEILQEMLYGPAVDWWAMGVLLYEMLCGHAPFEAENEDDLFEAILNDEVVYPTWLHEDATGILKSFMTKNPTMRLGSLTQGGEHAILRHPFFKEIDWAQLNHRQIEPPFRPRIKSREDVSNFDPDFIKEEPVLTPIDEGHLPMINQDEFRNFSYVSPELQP
T2 sequence (P05771 whole entry, the tested form may be a part): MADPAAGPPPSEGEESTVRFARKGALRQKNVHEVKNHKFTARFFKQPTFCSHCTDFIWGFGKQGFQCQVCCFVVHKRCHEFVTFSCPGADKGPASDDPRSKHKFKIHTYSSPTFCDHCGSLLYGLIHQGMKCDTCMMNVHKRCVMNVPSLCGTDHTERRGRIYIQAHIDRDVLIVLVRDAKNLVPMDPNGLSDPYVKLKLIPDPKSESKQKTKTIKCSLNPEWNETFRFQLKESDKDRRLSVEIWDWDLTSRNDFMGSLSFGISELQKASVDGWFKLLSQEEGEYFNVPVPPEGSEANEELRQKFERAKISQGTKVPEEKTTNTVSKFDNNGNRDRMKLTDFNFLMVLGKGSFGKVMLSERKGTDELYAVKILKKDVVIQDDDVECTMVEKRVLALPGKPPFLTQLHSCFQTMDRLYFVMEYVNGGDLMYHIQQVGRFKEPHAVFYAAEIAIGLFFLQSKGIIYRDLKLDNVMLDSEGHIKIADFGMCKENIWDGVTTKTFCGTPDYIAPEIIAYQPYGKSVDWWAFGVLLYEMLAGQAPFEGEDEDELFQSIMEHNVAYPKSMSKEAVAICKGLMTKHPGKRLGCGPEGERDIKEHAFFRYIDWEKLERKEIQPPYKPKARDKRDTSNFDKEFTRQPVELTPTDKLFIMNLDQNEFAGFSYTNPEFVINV

For the compound `CCCCCCCCCCc1ccc2c(c1)N(C)[C@@H](C(C)C)C(=O)O[C@H](CO)C2`, the Ki came to 412 nM in assay [1]; 4050 nM in assay [2]; 1140 nM in [3]; 610 nM in assay [4]; 149 nM in [5]; 62 nM in assay [6]. Also, the inhibitory constant (Ki) was 2360 nM in assay [7]; 675 nM in assay [8]; 1590 nM in assay [9]; 37 nM in assay [10]; 4830 nM in assay [11]; 83 nM in assay [12]. Also, the affinity in [13], expressed as Ki, was 6150 nM.

Turning to `CCCCCCCCCCCN1c2ccccc2C[C@@H](CO)OC(=O)[C@@H]1C(C)C`, the Ki in [1] is 4580 nM; in assay [2], over 10000 nM; in [3], 4690 nM; in assay [4], 2070 nM; in assay [5], 415 nM; in assay [6] it was 358 nM. Further, the inhibition constant Ki in assay [7] was found to be 5750 nM; in [8], 2820 nM; in [9] it was 6330 nM; in assay [10] it was 189 nM; in [11], 5360 nM; in assay [12], 411 nM. In assay [13], the inhibition constant (Ki) amounted to 30300 nM.

In the case of `CCCCCCCCCCc1cccc2c1C[C@@H](CO)OC(=O)[C@H](C(C)C)N2C`, the inhibitory constant (Ki) in assay [1] is 870 nM; in [2], over 10000 nM; in assay [3], 539 nM; in assay [4] it was 2690 nM; in assay [5], 92 nM; in [6] it was 167 nM. Also, the inhibitory constant (Ki) in assay [7] turned out to be 970 nM; in [8], 1720 nM; in assay [9], 4250 nM; in [10] it was 111 nM; in [11] it was 7880 nM; in [12], 540 nM. The same compound came in with an inhibitory constant (Ki) in assay [13] of over 10000 nM.
